The source made the active and inactive calls. The calls are words filed in the database; no cut-off is given here.
What was measured:
[1] = molecular target: T1, Mushroom tyrosinase (Agaricus bisporus) (UniProt O42713+Q00024+C7FF04+C7FF05); assay: Inhibition of mushroom tyrosinase monophenolase activity at 100 to 500 uM using L-tyrosine as substrate
How it was run: (§1)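 Monophenolase: 2.0 mM L-tyrosine (stock, 100 μL) in 0.1 M phosphate buffer pH 6.5 with peptide or water was preincubated 10 min at 30 °C. Mushroom tyrosinase (1320 units/mL stock) was added and absorbance at 475 nm monitored at 30 °C. Lag time was taken by extrapolating the linear dopachrome rise to the x-axis. Residual activity = (1/lag with inhibitor)/(1/lag with water) × 100. IC50 was read manually from curves. Triplicate.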

[2] = molecular target: T1, Mushroom tyrosinase (Agaricus bisporus); assay: Inhibition of mushroom tyrosinase diphenolase activity at 100 to 500 uM using L-DOPA as substrate
How it was run: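 Diphenolase: 2.0 mM L-dopa (stock, 100 μL) was mixed with 0.1 M phosphate buffer pH 6.5 and peptide or water, then preincubated 10 min at 30 °C. Mushroom tyrosinase (1320 units/mL stock) was added and dopachrome followed at 475 nm, 30 °C. Residual activity = rate (ΔA475/min) with inhibitor ÷ rate with water × 100. IC50 was estimated manually from inhibition curves. Performed three times.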

[3] = molecular target: T2, Tyrosinase (Mus musculus) (UniProt P11344); assay: Inhibition of tyrosinase in mouse B16 cells assessed as reduction in melanin production at 125 to 500 uM after 3 days; format: cell-based
T2 sequence (whole entry): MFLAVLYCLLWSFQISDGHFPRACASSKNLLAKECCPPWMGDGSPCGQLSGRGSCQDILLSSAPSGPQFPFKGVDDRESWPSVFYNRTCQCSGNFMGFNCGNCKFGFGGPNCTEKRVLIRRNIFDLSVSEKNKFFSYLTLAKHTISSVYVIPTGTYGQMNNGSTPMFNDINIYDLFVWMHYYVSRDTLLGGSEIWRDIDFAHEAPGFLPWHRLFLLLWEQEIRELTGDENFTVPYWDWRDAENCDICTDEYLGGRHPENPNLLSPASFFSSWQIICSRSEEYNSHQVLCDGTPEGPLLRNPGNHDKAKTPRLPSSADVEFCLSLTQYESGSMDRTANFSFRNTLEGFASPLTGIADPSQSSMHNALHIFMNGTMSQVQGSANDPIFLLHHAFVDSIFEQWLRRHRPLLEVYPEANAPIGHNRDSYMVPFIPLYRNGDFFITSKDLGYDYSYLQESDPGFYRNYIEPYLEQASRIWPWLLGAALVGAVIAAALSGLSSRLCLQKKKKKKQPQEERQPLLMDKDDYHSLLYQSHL
How it was run: (§2)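 Melanin content: B16 mouse melanoma cells were seeded at 1.5 × 10^4 cells/well and incubated 24 h. They were then exposed for 3 days to 125, 250 or 500 μM peptide in 5% FBS medium. Cells were harvested with 0.25% trypsin/1 mM EDTA, washed in PBS and lysed in 1 M NaOH, 1 h at 60 °C. Absorbance was read at 420 nm. Matched DMSO without peptide served as background.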

B16 = assay: Cytotoxicity against mouse B16 cells assessed as reduction in cell viability at 125 to 500 uM after 3 days by WST1/MTT assay; format: cell-based; settings: b16, 72 h
How it was run: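 B16 mouse melanoma cells were grown in Eagle's MEM with Earle's salts, 5% or 10% FBS and 1% penicillin–streptomycin, 37 °C, 5% CO2. They were seeded at 1.0 × 10^3 cells/well and left 24 h. Medium was then replaced with 5% FBS medium containing peptide at 125, 250 or 500 μM. After 3 days, viability was read by WST-1. Matched DMSO without peptide served as background. Three independent experiments; mean ± SD.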

[4] = molecular target: T2, Tyrosinase (Mus musculus); assay: Inhibition of tyrosinase in mouse B16 cells assessed as reduction in melanin production at 500 uM after 3 days relative to control; format: cell-based; how it was run: as §2
Mushroom tyrosinase = Mushroom tyrosinase (Agaricus bisporus, UniProt O42713+Q00024+C7FF04+C7FF05); assay: Inhibition of mushroom tyrosinase monophenolase activity using L-tyrosine as substrate; how it was run: as §1

H-WEEEPEDER-OH
inhibition [1]: inactive | inhibition [2]: inactive

H-HPTSEVY-OH
inhibition [1]: Active | inhibition [2]: inactive | inhibition [3]: inactive | Activity (B16): Non-Toxic

H-WEAGQDQR-OH
inhibition [1]: inactive | inhibition [2]: inactive

OC[C@H]1O[C@@H](Oc2ccc(O)cc2)[C@H](O)[C@@H](O)[C@@H]1O
inhibition [4]: Active

H-DTVHGQW-OH
inhibition [1]: inactive | inhibition [2]: inactive

H-LQPSHY-OH
IC50 (Mushroom tyrosinase): 156 µM | inhibition [2]: inactive | inhibition [4]: > 50% | Activity (B16): Non-Toxic

H-HGGEGGRPY-OH
inhibition [1]: Active | inhibition [2]: inactive | inhibition [3]: inactive | Activity (B16): Non-Toxic
